Laboratory results taken from PMC4348351 (Pest management science, 2014).

Columns and labels:
[1] = test system: Musca domestica AChE (MdAChE); assay type: biochemical; conditions: for SR MdAChE: SR = IC50 of agricultural insect AChE/IC50 of An.gAChE
O. nubilalis = assay: Topical toxicity bioassay, O. nubilalis; assay type: in vivo, Ostrinia nubilalis; conditions: for SR (toxicity): Selectivity Ratio = O. nubilalis LD50/An. gambiae LD50; for LD50 (95% CI) O. nubilalis: topical, L2 larvae, 24 hour mortality
In short: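 Lepidopteran larvae were ice-chilled for 3 min before 1 μL of test compound in 95% ethanol was applied to the abdomen with a handheld microapplicator. Five doses, ten larvae per dose, done three times, with an ethanol-only negative control. Food substrate was provided in netted containers.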

[2] = test system: Culex quinquefasciatus AChE (CqAChE); assay: AChE inhibition, Ellman assay, CqAChE; assay type: biochemical; conditions: SR = IC50 of mosquito AChE/IC50 of An. gambiae
[3] = test system: Diaphorina citri AChE (DcAChE); assay: AChE inhibition, Ellman assay, DcAChE; assay type: biochemical; conditions: SR = IC50 of agricultural insect AChE/IC50 of An.gAChE
[4] = test system: Anopheles quadrimaculatus AChE (An.qAChE); assay: AChE inhibition, Ellman assay, An.qAChE; assay type: biochemical; conditions: SR = IC50 of mosquito AChE/IC50 of An. gambiae
An. gambiae = assay: Topical toxicity bioassay, An. gambiae; assay type: in vivo, Anopheles gambiae; conditions: adult females, 24 hour mortality
In short: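 Anopheline adults, chilled on ice for 1 min, received 200 nL of test compound in 95% ethanol on the abdomen via handheld microapplicator. Five doses × ten insects, three repeats, plus an ethanol-only control. Sugar water was freely available under netting.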

[5] = test system: Anopheles albimanus AChE (An.aAChE); assay: AChE inhibition, Ellman assay, An.aAChE; assay type: biochemical; conditions: SR = IC50 of mosquito AChE/IC50 of An. gambiae
[6] = biological target: Drosophila melanogaster AChE (DmAChE) (Drosophila melanogaster, UniProt P07140); assay: AChE inhibition, Ellman assay, DmAChE; assay type: biochemical; conditions: for SR DmAChE: SR = IC50 of agricultural insect AChE/IC50 of An.gAChE
[7] = test system: Apis mellifera AChE (Ap.mAChE); assay: AChE inhibition, Ellman assay, Ap.mAChE; assay type: biochemical; conditions: for SR Ap.mAChE: SR = IC50 of agricultural insect AChE/IC50 of An.gAChE
[8] = test system: Plutella xylostella AChE (PxAChE); assay: AChE inhibition, Ellman assay, PxAChE; assay type: biochemical; conditions: for SR PxAChE: SR = IC50 of agricultural insect AChE/IC50 of An.gAChE
Ae. aegypti = assay: Topical toxicity bioassay, Ae. aegypti; assay type: in vivo, Aedes aegypti; conditions: adult females, 24 hour mortality
In short: (§1)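 Adult mosquitoes were chilled on ice for 3 min, then 200 nL of test compound in 95% ethanol was applied to the abdomen by handheld microapplicator. Five doses, ten insects each, repeated three times, with an ethanol-only negative control. Insects were held under netting with free access to sugar water.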

[9] = biological target: Aedes aegypti AChE (Ae.aAChE) (Aedes aegypti, UniProt Q6A2E2); assay: AChE inhibition, Ellman assay, Ae.aAChE; assay type: biochemical; conditions: SR = IC50 of mosquito AChE/IC50 of An. gambiae
[10] = test system: Ostrinia nubilalis AChE (OnAChE); assay: AChE inhibition, Ellman assay, OnAChE; assay type: biochemical; conditions: for SR OnAChE: SR = IC50 of agricultural insect AChE/IC50 of An.gAChE
[11] = test system: Aedes albopictus AChE (Ae.bAChE); assay: AChE inhibition, Ellman assay, Ae.bAChE; assay type: biochemical; conditions: SR = IC50 of mosquito AChE/IC50 of An. gambiae
Cu. quinquefasciatus = assay: Topical toxicity bioassay, Cu. quinquefasciatus; assay type: in vivo, Culex quinquefasciatus; conditions: adult females, 24 hour mortality
In short: as §1

[12] = test system: mosquito acetylcholinesterases; assay: AChE inhibition, statements across mosquito species; assay type: biochemical

| Compound | SR MdAChE [1] | SR (toxicity) (O. nubilalis) | LD50 (95% CI) O. nubilalis (O. nubilalis) | SR CqAChE [2] | SR DcAChE [3] | SR An.qAChE [4] | LD50 (95% CI) An. gambiae (An. gambiae) | SR An.aAChE [5] | SR DmAChE [6] | SR Ap.mAChE [7] | SR PxAChE [8] | LD50 (95% CI) Ae. aegypti (Ae. aegypti) | SR Ae.aAChE [9] | SR OnAChE [10] | SR Ae.bAChE [11] | LD50 (95% CI) Cu. quinquefasciatus (Cu. quinquefasciatus) | also measured |
| --- | --- | --- | --- | --- | --- | --- | --- | --- | --- | --- | --- | --- | --- | --- | --- | --- | --- |
| CNC(=O)Oc1cccc2c1OC(C)(C)O2 [Bendiocarb, bendiocarb] | 0.3 | 2 | 4 (2–6) aB ng/mg | 1.2 | 0.5 | 0.8 | 2 (1–4) aA ng/mg | 1.0 | 0.2 | 0.3 | 1.3 | 1 (0.5–3) aA ng/mg | 0.7 | 2 | 0.8 | 2 (1–4) aB ng/mg | fold more potent than propoxur, MdAChE ([1]; IC50 ratio versus propoxur): 2.6 fold; fold more toxic than 1, O. nubilalis (O. nubilalis; LD50 ratio versus 1): 24 fold; LD50 (95% CI) O. nubilalis (O. nubilalis; listed as bendiocarb): 4 ng/mg; fold more potent than propoxur, DmAChE ([6]; IC50 ratio versus propoxur): 3.9 fold; fold difference in IC50 versus propoxur, Ap.mAChE ([7]; IC50 ratio versus propoxur): 19 fold; fold more potent than 1, PxAChE ([8]; IC50 ratio versus 1): 3 fold; fold more potent than 5, PxAChE ([8]; IC50 ratio, 100 μM value used for 5): 461 fold; SR PxAChE ([8]; listed as bendiocarb): ≤ 7; fold more potent than 1, OnAChE ([10]; IC50 ratio versus 1): 8 fold; fold more potent than 5, OnAChE ([10]; IC50 ratio versus 5): 243 fold |
| CNC(=O)Oc1cccc2c1OC(C)(C)C2 [Carbofuran, carbofuran] | – | – | – | 2.3 | – | 0.9 | – | 1.2 | – | – | – | – | 0.9 | – | 1.0 | – | fold more active than bendiocarb, within each mosquito species ([12]; IC50 ratio versus bendiocarb): about 3 fold; fold more potent than propoxur, within each mosquito species ([12]; IC50 ratio versus propoxur): approximately 10 fold |
| CNC(=O)Oc1ccccc1OC(C)C [Propoxur] | 0.3 | 14 | 42 (34–49) cA ng/mg | 1.1 | 2 | 1.0 | 3 (2–4) aA ng/mg | 1.1 | 0.2 | 2 | 7.5 | 3 (1–4) aA ng/mg | 0.8 | 15 | 0.8 | 8 (5–11) bA ng/mg | SR PxAChE ([8]; listed as propoxur): 7 |
